Legend:
[1] = Pharmacokinetics of FA after IV and oral; type: in vivo, Sprague-Dawley rats; conditions: for clearance: Sprague-Dawley, rat, serum, iv
[2] = Tolerability / toxicity observation during the pharmacokinetic studies; type: in vivo, Sprague-Dawley rats
In short: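 Male Sprague-Dawley rats with jugular catheters were watched for toxic signs, including chromodacryorrhea, while on the pharmacokinetic study. Nine rats each received 25 mg/kg IV and 25 mg/kg PO (gavage) in saline, with sampling to 8 h. Separate IV dosing was at 10, 25 and 75 mg/kg. Animals were killed in a CO2 chamber after each study.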

[3] = oral 20 mg/kg, acyl carbon radiolabelled FA; cited from earlier work
[4] = cited from earlier work
[5] = cited from earlier work; remark: listed apart in the source
[6] = system: HNSCC; conditions: oral dose of 25 mg/kg per day; cited from earlier work

SMILES: CCCCc1ccc(C(=O)O)nc1 [fusaric acid, 5-butlypicolinic acid]
- time until FA serum concentration fell below the lower limit of quantitation (10 µM) ([1]; 25 mg/kg IV or PO, all animals): ≤ 4 h
- Vd (apparent volume of distribution) ([1]; 25 mg/kg oral, average): 182 ± 27 mL
- clearance ([1]; 10 mg/kg, 10 mg/kg IV): 0.783 mL/min
- clearance ([1]; 25 mg/kg, 25 mg/kg IV): 1.35 mL/min
- Toxicity (i.e., chromodacyrea) ([2]; 25 mg/kg IV and PO, nine animals): not observed
- adverse effects ([2]; IV doses of 10, 25, and 75 mg/kg): no adverse effects observed
- calculated FA concentration at peak radioactivity [3]: 42 ± 7.4 µg/mL
- FA excreted unchanged in the urine [4]: < 5%
- dose at which adverse effects were observed [5]: 100 mg/kg
- efficacy toward HNSCC [6]: efficacious

Reference: article PMC4070457 (Drugs in R&D, 2014)
